Reference: article PMC5035373 (Diabetes Technology & Therapeutics, 2016)

What was measured:
[1] = test system: patients with type 2 diabetes; experiment: Safety and tolerability: adverse events, pain per visual analog scale; type: in vivo, human
How it was run: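 All enrolled patients were analysed for safety. Injection-site reactions, AEs and SAEs were recorded on study days and later visits, with their relation to the intervention. Insertion pain was rated on a visual analog scale and preference was surveyed. Intradermal vs SC tolerability was compared within subjects by Wilcoxon paired test.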

[2] = Insulin pharmacokinetics after ID; type: in vivo, human; details: for Insulin AUC 0–1 / Insulin AUC 0–1.5 / Insulin AUC 4–6: SD; for Cmax, median / Insulin AUC (360 min), median / Tmax, median: 0.2 U/kg
How it was run: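 Open-label randomized crossover in type 2 diabetics (30–70 y, BMI <35, HbA1c 6.5%–10%, drug-naive or metformin only). Insulin aspart 0.2 U/kg into right lower abdomen, intradermal via MicronJet or SC via pen, 4–14 days apart, fasting or pre-standard meal. Blood at −5 min, baseline, every 10 min to 2 h, then every 30 min to 6 h. Insulin measured by immunoassay; AUC, partial AUCs, AUCID/AUCSC derived.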

[3] = ID via MicronJet needle, all patients, n = 14
[4] = ID via MicronJet needle, before standard meal test, n = 3
[5] = SC conventional needle, all patients, n = 14
[6] = SC conventional needle, before standard meal test, n = 3
[7] = SC conventional needle, fasting, n = 11

Q: Which results are given for Insulin aspart?
A: Subjects experiencing AEs ([1]; 17 patients in safety analysis, 5 AEs in total): 3 of 17; Local AEs (injection site reactions) ([1]; all 17 patients, ID and SC injections): No local AEs (injection site reactions) were reported; Insulin AUC 0–1 ([2]; ID MicronJet, 0–1 h, fasting population n = 11, mean ± SD): 3695.2 ± 1593.3 μU/mL/min; Insulin AUC 0–1.5 ([2]; ID MicronJet, 0–1.5 h, fasting population n = 11, mean ± SD): 4912.0 ± 2154.6 μU/mL/min; Insulin AUC 0–1.5 ([2]; ID MicronJet, 0–1.5 h postinjection, overall population n = 14, mean ± SD): 5156.3 ± 1988.7 μU/mL/min; Insulin AUC 4–6 ([2]; ID MicronJet, 4–6 h, fasting population n = 11, mean ± SD): 2027.3 ± 946.5 μU/mL/min; Insulin AUC 4–6 ([2]; ID MicronJet, 4–6 h postinjection, overall population n = 14, mean ± SD): 2054.4 ± 857.7 μU/mL/min; Cmax, median [2, 3]: 80 μU/mL; Insulin AUC (360 min), median [2, 3]: 9913.75 μU/mL/min; Tmax, median [2, 3]: 0.583 h; Cmax, median [2, 4]: 95 μU/mL; Insulin AUC (360 min), median [2, 4]: 12690 μU/mL/min; Tmax, median [2, 4]: 0.833 h; Cmax, median ([2]; ID via MicronJet needle, fasting, n = 11): 79 μU/mL; Cmax, median [2, 5]: 55 μU/mL; Insulin AUC (360 min), median [2, 5]: 10936.25 μU/mL/min; Tmax, median [2, 5]: 1.46 h; Cmax, median [2, 6]: 68 μU/mL; Insulin AUC (360 min), median [2, 6]: 13960 μU/mL/min; Tmax, median [2, 6]: 1.17 h; Cmax, median [2, 7]: 54.5 μU/mL; Insulin AUC (360 min), median [2, 7]: 10,407.5 μU/mL/min; Tmax, median ([2]; SC via NovoPen conventional needle, fasting, n = 11, type 2 diabetes): 1.5 h; Insulin AUC 0–1 ([2]; SC, 0–1 h, fasting population n = 11, mean ± SD): 2346.1 ± 609.7 μU/mL/min; Insulin AUC 0–1 ([2]; SC, 0–1 h postinjection, overall population n = 14, mean ± SD, post hoc): 2534.1 ± 737.1 μU/mL/min; Insulin AUC 0–1.5 ([2]; SC, 0–1.5 h, fasting population n = 11, mean ± SD): 3647.7 ± 904.0 μU/mL/min; Insulin AUC 0–1.5 ([2]; SC, 0–1.5 h postinjection, overall population n = 14, mean ± SD): 4035.4 ± 1255.9 μU/mL/min; Insulin AUC 4–6 ([2]; SC, 4–6 h, fasting population n = 11, mean ± SD): 2903.3 ± 1571.9 μU/mL/min; Insulin AUC 4–6 ([2]; SC, 4–6 h postinjection, overall population n = 14, mean ± SD): 2929.0 ± 1412.1 μU/mL/min
